# Screening data as filed in PubChem BioAssay.
# Many of the other results were omitted from the sample, so hits are more common in it than they were.
# VLA-4 inh = inhibition in a human VLA-4 binding assay | actives 0.2% (n = 330,000) | P13612 | VLA-4 expressing cells, ligand binding flow cytometry | inhibition, % (about 7 µM as worked out from the volumes in the protocol); in the data active = inhibition above about 50%
# CHOP UPR activ = apoptotic UPR (CHOP) activation. CHO-CHOP luciferase reporter, luminescence; percent of tunicamycin response over DMSO baseline. activation, % at 10 µM. actives 0.34% (n = 330,000);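 active = at 10 µM dose, activation of 40% or more, normalized to positive control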;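 note: 100% = tunicamycin at 10 µg/mL and 0% = DMSO alone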
#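 System: CHO-CHOP luciferase reporter cell line | Buffer or medium: F12 medium containing 10% fetal bovine serum | Doses: One dose, 10 µM in 0.5% DMSO | Times: 6 h compound exposure at 37 °C after overnight seeding | Signal: Luciferase luminescence | Read-out: % activation vs tunicamycin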
# UPR XBP1 act = activators of adaptive arm of unfolded protein response (XBP1); CHO-XBP1 luciferase reporter, IRE1-XBP1 UPR activation, luminescence; percent of tunicamycin response, DMSO as zero; activation, % at 20 µM; actives 0.33% (n = 330,000); AID 463104;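 active = versus positive control, 20 µM dose yields 30% or more activation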;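 note: 100% = tunicamycin at 10 µg/mL and 0% = DMSO only wells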
#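 Material – CHO cell line with stable XBP1 luciferase reporter · Buffer or medium – F12 plus 10% FBS · Compound – single point, 20 µM final compound, 1% DMSO · Schedule – 16-18 h cell attachment at 37 °C, then 6 h compound exposure · Signal – Steady-Glo luminescence read · Benchmarks – high control tunicamycin 10 µg/mL final, low control DMSO vehicle only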
# Beta2AR agonist = activates human beta-2 adrenergic receptor causing internalization; Am2.2-beta2AR cells, FAP receptor internalization, flow cytometry; response, % (test concentration not listed); actives 0.43% (n = 340,000); AID 504454;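 active = response above a set limit, near 3 SD of response in nonfluorescent compounds, cut at about 42% in these data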
# Target sequence (P07550 whole entry, looked up): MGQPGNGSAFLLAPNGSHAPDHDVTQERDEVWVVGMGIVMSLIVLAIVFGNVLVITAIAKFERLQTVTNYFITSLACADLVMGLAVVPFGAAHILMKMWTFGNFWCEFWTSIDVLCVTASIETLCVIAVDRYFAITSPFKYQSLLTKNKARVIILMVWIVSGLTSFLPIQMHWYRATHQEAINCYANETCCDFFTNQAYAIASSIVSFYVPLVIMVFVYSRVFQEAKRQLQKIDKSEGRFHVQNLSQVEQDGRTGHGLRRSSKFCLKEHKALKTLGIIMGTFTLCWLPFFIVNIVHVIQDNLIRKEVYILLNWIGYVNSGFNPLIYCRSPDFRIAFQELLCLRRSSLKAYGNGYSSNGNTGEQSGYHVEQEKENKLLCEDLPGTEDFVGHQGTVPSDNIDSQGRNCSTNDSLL
# CHOP inhibitor = inhibitors of CHOP induction in ER stress response; CHO-K1 CHOP-promoter luciferase, tunicamycin-induced, 15-18 h; inhibition, % at 10 µM; actives 3.8% (n = 220,000);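 active = compounds that reduced the stress-induced luciferase reporter signal by more than about 70% of percent inhibition, limit read from the data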;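 note: 0% = tunicamycin plus vehicle and 100% = wells without tunicamycin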
# CHOP confirm = confirmation of CHOP induction inhibitors. shares compounds with CHOP inhibitor. CHO-CHOP promoter luciferase reporter, tunicamycin-induced, luminescence. inhibition, % at 10 µM. actives 45% (n = 2,100). AID 504437;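 active = mean of three repeat readings of reporter signal inhibition above a set limit, cut at about 70% in these data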;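 note: 0% = tunicamycin plus vehicle and 100% = wells lacking tunicamycin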
# Starred values were filed as active, the others as inactive; nt = not tested or not shown.
SMILES,VLA-4 inh,CHOP UPR activ,UPR XBP1 act,Beta2AR agonist,CHOP inhibitor,CHOP confirm
CCCN(CC(=O)Nc1ccc(F)c(F)c1F)C(=O)C1=COCCO1,-7,0,-5,0,nt,nt
CCOc1cc(S(=O)(=O)Nc2ccccc2CC)ccc1Cl,1,-1,0,-4,102*,77*
CNCC(O)COc1cccc(OC)c1 (stereo not drawn),2,0,-1,-4,-25,nt
N=C1S/C(=C\c2cn[nH]c2-c2ccc(F)cc2)C(=O)N1c1ccccc1F,-1,6,-1,2,103*,43
Cc1ccsc1C(=O)OCC(=O)Nc1cccc(S(=O)(=O)N2CCOCC2)c1,3,2,-2,18,25,nt
CCCCC(CC)Cn1c(N)c(C#N)c2nc3ccccc3nc21 (stereo not drawn),-16,1,-2,-2,101*,133*
Cc1ccc(S(=O)(=O)/N=C2/C=C(Sc3ncn[nH]3)C(=O)c3ccccc32)c(C)c1,4,nt,nt,nt,109*,-8
Cc1cc(C)cc(OC2CCCCC2NS(=O)(=O)c2ccccc2)c1 (stereo not drawn),-2,-1,0,3,99*,70*
CCOC(=O)C1CCCN(C2CC(=O)N(c3ccc(N4C(=O)CC(N5CCCC(C(=O)OCC)C5)C4=O)cc3)C2=O)C1 (stereo not drawn),4,-2,-1,-3,-20,nt
CCCCN1C(N)=NC[C@@H]1CCCCN,0,0,1,3,nt,nt
CCOc1ccc(S(=O)(=O)Nc2ccc(F)cc2)c(C)c1C,15,0,0,-4,106*,59
Cc1c(Cl)cccc1NC(=S)N1CCCN(Cc2ccc(F)cc2)C1,8,-5,-5,5,38,nt
CCCCS/C(N)=N/N=C/c1cc(C)ccc1O,6,1,4,-1,102*,-6
COc1ccc2c(Cl)c(C(=O)N/N=C/c3ccc4c(c3)OCO4)sc2c1,2,0,1,-1,107*,45
CC(C)Oc1ccc(CNC(=S)N/N=C/c2ccc([N+](=O)[O-])cc2)cc1,0,1,0,-3,98*,102*
FC(F)(F)c1cc(-c2ccccc2)nc(N2CCCCCC2)n1,5,-2,0,3,38,nt
Cc1ccccc1Cn1cc(S(=O)(=O)c2ccc(C(C)C)cc2)c(=O)c2cc3c(cc21)OCO3,2,0,-1,3,nt,nt
CCOc1cccc(CNc2ccc(O)cc2)c1OCc1ccccc1Cl,-3,-1,4,5,27,nt
CC(=O)c1c(C)oc2ccc(NS(=O)(=O)c3ccc(C)cc3)cc12,9,0,2,4,nt,nt
Cc1ccc2cc3cc(C(=O)N4CCN(C(=O)c5ccco5)CC4)sc3nc2c1,-5,4,-5,-6,3,nt
COCc1c(C(=O)OC/C(O)=C(\C#N)c2nc3ccccc3[nH]2)oc2ccccc12,-6,0,2,-1,-8,nt
Cc1cc2c3c(c1)C(C)CC(C)(C)N3C(=O)C2=C(C#N)C#N (stereo not drawn),3,0,10,-1,5,nt
COc1ccc(CNC(=O)c2c(C)oc3c2C(=O)c2ccccc2C3=O)cc1,-6,7,3,0,-21,nt
Cc1cc(/C(=N/O)C(C)(C)NO)ccc1Cl,5,0,2,-4,102*,-76
C/C(=N\N=C(/N)SC1CC(=O)N(c2ccc(Cl)c(Cl)c2)C1=O)c1cccs1 (stereo not drawn),39,0,0,-4,110*,19
SMILES,VLA-4 inh,CHOP UPR activ,UPR XBP1 act,Beta2AR agonist,CHOP inhibitor,CHOP confirm
Nc1nc(-c2ccc(Br)s2)c(Br)s1,-2,4,2,6,98*,11
COC(=O)c1ccc(C(=O)OC)c(NC(=S)N2CCOCC2)c1,-8,1,-1,13,18,nt
O=C(O)/C=C/C(=O)NCCc1ccccc1,-8,0,-3,2,-10,nt
O=Cc1s/c(=N\S(=O)(=O)c2ccccc2)n(CCCCl)c1Cl,nt,nt,nt,104*,107*,112*
CCCCS(=O)(=O)/C=C\C=C/S(=O)(=O)CCCC,28,-12,-10,40,nt,127*
O=C(Cn1ncc(Cl)c(Cl)c1=O)N1CCN(Cc2ccccc2)CC1,nt,nt,nt,17,107*,-169
CC(C)c1ccccc1NC(=O)COc1ccc(C(=O)NCCc2ccccc2)cc1,-4,-1,-1,12,107*,31
Cc1ccccc1CS(=O)(=O)c1nnc([C@H](Cc2ccccc2)NC(=O)OC(C)(C)C)o1,44,-5,-7,61*,112*,136*
N#CC1(NC(=O)CSc2n[nH]c(-c3ccccc3)n2)CCCCC1,6,0,8,1,nt,nt
O=C(CCCOc1ccc(Br)cc1)NNC(=O)c1ccncc1,0,0,0,0,nt,nt
CCOc1ccc(C2=C/C(=C/c3cccnc3)C(=O)O2)cc1,0,3,3,-6,103*,91*
CN(C)C(=O)c1cc(C(=O)c2ccccc2F)c[nH]1,4,4,-5,-6,nt,nt
Cc1ccc(-c2cc(-c3ccc(C)o3)nc(N)c2C#N)cc1,-40,-2,-7,-7,101*,10
CCC(C)[C@H](NC(=O)OC(C)(C)C)C(=O)N/N=C/C1=Cc2ccccc2OC1 (stereo partly drawn),2,0,2,6,106*,40
CC(=O)Nc1c2c(nn1-c1ccc(F)cc1)CSC2,8,1,-2,-4,nt,nt
CCn1c(C(=O)O)c(CC(=O)Nc2cccc(C(F)(F)F)c2)c2ccccc21,-67,1,-2,2,nt,nt
CCOCCn1c(=NC(=O)c2ccc(S(=O)(=O)N3CCOCC3)cc2)sc2cc(S(N)(=O)=O)ccc21,-1,2,-2,11,nt,nt
CC(C)=C1C2CCC1C(C(=O)Nc1sc(C)c(-c3ccc(C(C)C)cc3)c1C(N)=O)C2C(=O)O (stereo not drawn),2,0,-6,15,103*,100*
O=C(NCc1ccccc1)c1c(Cl)nc(Cl)c(Cl)c1Cl,24,4,3,12,nt,nt
NNC(=O)c1ccc(OCC2CC(c3ccc(Cl)cc3)=NO2)cc1 (stereo not drawn),4,1,3,3,49,nt
COc1ccc(N2CCN(CC(=O)Nc3ccc(C)cc3Br)CC2)cc1,nt,nt,nt,1,nt,nt
CCCCCc1c(C)nc(NCc2ccccc2)[nH]c1=O,-12,-1,0,-9,109*,134*
